# Experimental data pooled from the literature.
# Protocols differ between the studies behind these lines.
# TYK2 JH1: Non-receptor tyrosine-protein kinase TYK2, JH1 (TYK2, Homo sapiens, UniProt P29597)
# TYK2: Non-receptor tyrosine-protein kinase TYK2 (TYK2, Homo sapiens, UniProt P29597)
# TYK2 JH2: Non-receptor tyrosine-protein kinase TYK2, JH2 (TYK2, Homo sapiens, UniProt P29597)
SMILES,target,assay,conditions,endpoint,value
CS(=O)(=O)NCC[C@H](NC(=O)c1cncc2c1cnn2-c1ccc(F)cc1)c1ccnc(S(C)(=O)=O)c1,TYK2 JH1,"cell-free assay, competition with immobilised ligand",1 µM,remaining binding,100%
c1cnn2ncc(-c3ccnc(N4CCC45COC5)n3)c2c1,TYK2 JH1,cell-free assay,1 µM,remaining signal,64%
O=C(Nc1cnn(-c2csc(C(=O)NC3COC3)c2)c1)Nc1ccccc1Cl,TYK2,"enzyme activity, inhibitor",5 µM,remaining activity,95.9%
CN(C)c1nccc(-c2cnc3ncccn23)n1,TYK2 JH1,"cell-free assay, competition with immobilised ligand",1 µM,remaining binding,83%
O=C(CSc1nc2nccnc2c(=O)n1CCc1ccccc1)Nc1nccs1,TYK2,"enzyme activity, inhibitor",10 µM,inhibition,5%
COCCOc1nc(-c2ccc(Cl)nc2)nc2c1CN(C(=O)c1ncn3ccccc13)CC2,TYK2 JH1,"cell-free assay, competition with immobilised ligand",0.1 µM,remaining binding,100%
CC/C(=N\NC(=O)NCc1cccc(O)c1)c1ccc(O)c(C)c1O,TYK2,"enzyme activity, inhibitor",0.1 µM,inhibition,7.2%
CN(CCCC(F)(F)F)c1nccc(-c2cnn3ncccc23)n1,TYK2,binding,1 µM,remaining binding,100%
COc1cc2ncnc(Nc3ccc(Oc4ccccc4)c(C)c3C)c2cc1OC,TYK2,"enzyme activity, inhibitor",1 µM,inhibition,-2%
CCN(CC)CCNC(=O)c1c(C)[nH]c(/C=C2\C(=O)Nc3ccc(F)cc32)c1C,TYK2,cell-free assay,0.5 µM,remaining signal,52.6%
Nc1ncnc2occ(-c3ccc(NC(=O)Nc4cc(C(F)(F)F)ccc4F)cc3)c12,TYK2 JH2,"cell-free assay, inhibitor",20 µM,remaining signal,100%
O=C1NC(=O)c2cc(Nc3ccc(F)cc3)c(Nc3ccc(F)cc3)cc21,TYK2,cell-free assay,0.5 µM,remaining signal,80.6%
N[C@@H]1CCN(c2nccc(-c3cnn4ncccc34)n2)C1,TYK2,binding,1 µM,remaining binding,100%
CNC(=O)c1cc(Oc2ccc(NC(=O)Nc3ccc(Cl)c(C(F)(F)F)c3)cc2)ccn1,TYK2,cell-free assay,0.5 µM,remaining signal,98.9%
Cc1c(C(=O)O)cc(-c2ccc(C3CCNCC3)cc2)c2ccc(-c3ccc(C(F)(F)F)cc3)cc12,TYK2 JH1,"binding, competition with immobilised ligand",1 µM,remaining binding,100%
Cc1ccc(NC(=O)c2ccc(C)c(C(F)(F)F)c2)cc1C#Cc1nn(C2CCC(O)CC2)c2ncnc(N)c12 (stereo not shown),TYK2,cell-free assay,10 µM,remaining signal,36%
CN1CC(Oc2cnc(C#N)cc2-c2ccn3nc(NC(=O)C4CC4)cc3c2)C1,TYK2,"enzyme activity, inhibitor",1 µM,inhibition,-10%
CC(C)(C)c1nc(-c2cccc(NS(=O)(=O)c3c(F)cccc3F)c2F)c(-c2ccnc(N)n2)s1,TYK2,"enzyme activity, inhibitor, radiometric",1 µM,remaining activity,96%
O=c1nc(-c2ccccn2)sc2ccccc12,TYK2 JH2,"binding, competition with immobilised ligand",1 µM,remaining binding,98%
C[C@H]1CCN(c2nccc(-c3cnn4ncccc34)n2)C1,TYK2,binding,1 µM,remaining binding,51%
CCC(=N\O)/C(C)=C/c1ccc(F)cc1,TYK2 JH2,"cell-free assay, competition with immobilised ligand",1 µM,remaining binding,73%
Cc1cnc(NC2CCOCC2)nc1-n1cnc(C(=O)NC(CN)c2cc(F)cc(Cl)c2)c1 (stereo not shown),TYK2,"enzyme activity, inhibitor, radiometric",1 µM,remaining activity,96%
CCOCCn1cc(C(=O)Nc2ccc(-n3nc(-c4cccnc4)cc3C(F)(F)F)cn2)ccc1=O,TYK2 JH1,"cell-free assay, competition with immobilised ligand",1 µM,remaining binding,100%
Cc1sc(C(=O)NC2COC2)cc1-n1cc(NC(=O)Nc2c(F)cccc2Cl)cn1,TYK2,"enzyme activity, inhibitor",10 µM,remaining activity,114%
CC1=C(C#N)[C@@H](c2ccc3[nH]nc(C)c3c2)C(C#N)=C(c2ccc(Cl)cc2)N1,TYK2 JH1,"cell-free assay, competition with immobilised ligand",1 µM,remaining binding,73.1%
COc1cc(Cl)c(C(=O)N[C@@H](CN[C@H]2CC[C@@H](N)CC2)Cc2ccc(C#N)cc2)cc1-c1ccc(CN[C@H](C)c2ccc(C)cc2)o1,TYK2,"enzyme activity, inhibitor",1 µM,remaining activity,105%
c1ccc(N2CCN(Cc3nc4ccccc4[nH]3)CC2)nc1,TYK2 JH2,"binding, competition with immobilised ligand",1 µM,remaining binding,100%
CN(c1nccc(-c2cnn3ncccc23)n1)C1CC1,TYK2,binding,1 µM,remaining binding,100%
